Compound activity (PubChem BioAssay)
UPR CHOP act – activators of apoptotic CHOP UPR arm, primary screen, cell-based, CHO-CHOP luciferase reporter, luminescence, uHTS | UPR activation; percent of tunicamycin response over DMSO baseline | activation, % at 10 µM | actives 0.34% (n = 330,000) | AID 449763, 2010;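 active means at 10 µM dose, activation of 40% or more, normalized to positive control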;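 further: 100% = tunicamycin at 10 µg/mL and 0% = DMSO alone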
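measured by = luciferase luminescence | assay system = CHO-CHOP cells, stable luciferase reporter of PERK-eIF2a-CHOP signalling | amount = 500 reporter cells seeded per well | timing = 6 h compound exposure at 37 °C after overnight seeding | controls = positive tunicamycin 10 µg/mL, negative DMSO alone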
XBP1 UPR activ – activators of adaptive XBP1 UPR arm, primary screen, cell-based, CHO-XBP1 luciferase reporter, luminescence, uHTS; actives 0.33% (n = 330,000); activation, % at 20 µM; IRE1-XBP1 UPR activation; percent of tunicamycin response, DMSO as zero;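 active means versus positive control, 20 µM dose yields 30% or more activation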;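 further: 100% = tunicamycin at 10 µg/mL and 0% = DMSO only wells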
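Material: CHO cell line with stable XBP1 luciferase reporter; schedule: 16-18 h cell attachment at 37 °C, then 6 h compound exposure; signal: glow luminescence from Steady-Glo reagent; medium: serum-containing F12 medium, 10% FBS; benchmarks: tunicamycin 10 µg/mL and vehicle-only wells; read-out: percent activation relative to tunicamycin reference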
Mdm2 MdmX PPI – inhibitors of human Mdm2-MdmX association, primary screen, cell-based, luminescence, split luciferase, SaOS-2, uHTS. SaOS-2 split-luciferase Mdm2/MdmX complementation. inhibition, % at 8 µM. Protein Mdm4 (Homo sapiens) + E3 ubiquitin-protein ligase Mdm2 (Homo sapiens), …. AID 485346, 2010. actives 3% (n = 330,000);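 active means inhibition of at least 50% at 8 µM in the primary screen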
Target sequence (O15151 whole entry, looked up): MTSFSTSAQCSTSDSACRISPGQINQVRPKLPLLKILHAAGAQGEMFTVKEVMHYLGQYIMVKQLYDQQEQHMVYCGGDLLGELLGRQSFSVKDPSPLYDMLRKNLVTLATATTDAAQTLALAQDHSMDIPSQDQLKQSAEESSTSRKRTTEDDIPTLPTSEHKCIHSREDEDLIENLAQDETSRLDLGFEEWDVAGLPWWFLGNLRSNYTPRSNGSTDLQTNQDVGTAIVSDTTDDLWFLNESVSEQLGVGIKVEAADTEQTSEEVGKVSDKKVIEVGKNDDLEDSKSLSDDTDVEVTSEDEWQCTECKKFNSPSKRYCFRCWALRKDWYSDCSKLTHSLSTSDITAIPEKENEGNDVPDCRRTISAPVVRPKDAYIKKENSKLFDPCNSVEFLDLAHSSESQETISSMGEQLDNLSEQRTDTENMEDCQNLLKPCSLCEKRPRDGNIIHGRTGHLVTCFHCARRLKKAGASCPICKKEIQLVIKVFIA
Target sequence (Q00987 whole entry, looked up): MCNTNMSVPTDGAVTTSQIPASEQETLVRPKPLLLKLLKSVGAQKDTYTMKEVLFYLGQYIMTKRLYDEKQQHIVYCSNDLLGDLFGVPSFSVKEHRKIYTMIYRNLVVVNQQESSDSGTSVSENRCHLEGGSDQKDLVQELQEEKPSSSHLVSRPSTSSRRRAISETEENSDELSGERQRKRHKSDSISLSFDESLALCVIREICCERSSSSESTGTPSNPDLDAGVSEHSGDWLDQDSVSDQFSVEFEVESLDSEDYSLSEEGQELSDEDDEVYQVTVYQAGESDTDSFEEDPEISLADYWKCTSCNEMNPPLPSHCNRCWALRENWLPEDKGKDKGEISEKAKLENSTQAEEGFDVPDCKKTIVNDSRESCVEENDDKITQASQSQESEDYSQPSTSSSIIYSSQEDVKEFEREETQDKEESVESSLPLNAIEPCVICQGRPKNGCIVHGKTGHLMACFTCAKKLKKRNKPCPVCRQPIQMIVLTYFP
T cruzi repl – inhibitors of intracellular T. cruzi growth, primary screen, luminescence, NIH3T3 host cells; inhibition, % (concentration not given with the values); actives 1.4% (n = 300,000); T. cruzi beta-gal in NIH3T3, 90 h;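 active means mean inhibition across valid replicates above about 55%, limit read from the data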;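 further: signal also drops with host cell toxicity which is not excluded here; 0% = plate median of DMSO wells and 100% = zero luminescence signal; higher percent means less beta-gal luminescence so fewer parasites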
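System: NIH/3T3 fibroblasts plus reporter T. cruzi. Medium: DMEM plus 2% FBS. Probe or stimulus: 5000 reporter trypomastigotes per well. Compound: single 50 nL compound addition per well in DMSO. Incubation: co-culture of at least 90 h after 3 h attachment. Detection: GalScreen β-gal luminescence, detergent lysis, 60 min. Evaluation: parasite load inhibition, %.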
CSC inhib – cancer stem cell viability inhibitors, primary screen, luminescence | cancer stem cell-like cells viability | inhibition, % at 7.5 µM | actives 1.1% (n = 300,000) | AID 2717, 2010; in the data active means inhibition above about 75%; tested in HMLE shEcad cells
Beta cell apopt – inhibitors of cytokine-induced beta cell apoptosis, primary screen, luminescence | INS-1E cytokine-induced death, ATP luminescence, 48 h; percent of positive-control rescue, neutral wells zero | protection from apoptosis, % (concentration not given with the values) | actives 0.8% (n = 300,000);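 active means Every replicate reaches about 75%, or at least half do and their mean reaches it too, limit read from the data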;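 further: 0% = cytokine-treated negative control wells and 100% = positive control rescue; higher means more ATP so stronger rescue from cytokine killing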
* hit, by the source's call; · = no result given. Only some compounds are listed: those with a hit (about 5% of all), similar ones and a draw of the others.

SMILES	UPR CHOP act	XBP1 UPR activ	Mdm2 MdmX PPI	T cruzi repl	CSC inhib	Beta cell apopt
Cc1cccc(N2CCN(S(=O)(=O)c3ccc(Cl)nc3)CC2C)c1 (centres undefined)	0	-2	31	·	-8	-7
C#CCn1cc(/C=N/NC(=O)COc2cccc3cccnc23)c2ccccc21	-2	1	7	6	4	-2
CCSc1nnc(SCC(=O)Nc2cc(C)on2)s1	0	-2	22	·	-18	-3
COc1cc2c(cc1OC)C(C1C(=O)CCCC1=O)N(C(=O)CCl)CC2 (centres undefined)	-1	-3	10	-23	-6	-1
COc1cccc(NC(=O)CN(C)C(=O)c2cc(-c3ccccc3)nc3ccccc23)c1	-2	0	18	1	-20	0
CCOc1ccccc1NC(=S)N(Cc1cc2ccc(C)cc2[nH]c1=O)CC1CCCN1CC (centres undefined)	3	3	29	-4	-7	-5
Cc1ccc2c(Cl)c(C(=O)N/N=C/c3cccn3C)sc2c1	3	4	48	-8	50	11
Cc1cc(C)n(C(=O)C2CCCN2S(=O)(=O)c2ccc(Cl)cc2)n1 (centres undefined)	4	-1	1	-11	-5	-4
CCCc1cc(=O)n(-c2nc3ccccc3s2)[nH]1	-1	2	-1	-6	140*	-2
O=C(c1ccco1)N1CCCC(c2nc3c(nnn3Cc3ccc(F)cc3)c(=O)[nH]2)C1 (centres undefined)	0	3	-20	-3	-15	2
O=C(c1ccc(NS(=O)(=O)/C=C/c2ccccc2)cc1)N1CCCCC1	-1	1	13	-13	2	14
c1ccc(CCn2nnnc2C(c2cccnc2)N2CCN(c3ccccc3)CC2)cc1 (centres undefined)	-2	0	4	74*	16	6
COc1ccc2[nH]c(-c3cccc(F)c3)cc(=O)c2c1	3	20	49	-10	76*	20
C[n+]1ccc(/C=C/c2ccccc2O)c2ccccc21	0	-1	9	70*	3	4
COc1ccc2nc(N3CCCCC3)c(/C=C3\SC(=S)NC3=O)cc2c1	0	1	7	-5	121*	18
CCN(CC)CCOc1ncnc2c1oc1ccccc12	0	0	-21	3	-10	-2
NC(=S)N/N=C/c1c(O)c(Br)cc2oc3c(c12)CCCC3	-1	2	47	18	39	82*
O=C(CSc1nc2ccccc2s1)N1N=C(c2cccs2)CC1c1ccc(F)cc1 (centres undefined)	-2	-4	5	56*	-9	10
c1ccc(-c2noc(-c3ccncc3)n2)nc1	-2	-6	-2	11	45	29
CC1=NN(C(=O)c2cc(C)nn2C)C(O)(C(F)(F)F)C1 (centres undefined)	2	-3	4	-1	6	4
O=C(N/N=C/c1cccs1)c1cc(-c2ccncc2)nc2ccccc12	·	·	·	-46	41	-1
CC1CC/C(=C\c2ccc3c(c2)OCO3)C(=O)/C1=C/c1ccc2c(c1)OCO2 (centres undefined)	0	2	26	29	81*	5
Cc1ccc2c(C)c(C(=O)Nc3ccc(S(N)(=O)=O)cc3)oc2c1C	3	-1	18	13	-25	-3
c1ccc(Cn2c(-c3ccccc3)nc3nc4ccccc4nc32)cc1	1	2	3	28	·	11
COc1ccccc1/C=C(/CC(=O)NCc1ccc2c(c1)OCO2)c1nc2ccccc2s1	1	0	0	55*	37	8
SMILES	UPR CHOP act	XBP1 UPR activ	Mdm2 MdmX PPI	T cruzi repl	CSC inhib	Beta cell apopt
CCCCC[n+]1ccn(C2=C([O-])c3ccccc3C(=O)/C2=N\S(=O)(=O)c2ccc(Cl)cc2)c1	6	1	31	46	17	109*
COCc1cc(CN2CCCC(C(=O)Nc3cccc(-n4cnnn4)c3)C2)ccc1OC (centres undefined)	-2	-4	9	70*	2	-5
CC1=C(C(=O)Nc2ccc([N+](=O)[O-])cc2)C(c2cccc(C(F)(F)F)c2)NC(=S)N1c1ccccc1 (centres undefined)	0	4	-4	57*	33	6
COc1ccc(C(=O)NN/C(C)=C/C(=O)C(F)(F)C(F)(F)C(F)(F)F)cc1	-1	-2	44	2	123*	79*
CCNC(=O)O/N=C(\C)c1sc(-c2ccc(Cl)cc2)nc1C	3	0	-107	9	-1	9
CN1CCN(c2nc(-c3ccccc3)nc(-c3ccc(F)cc3)c2C#N)CC1	3	3	18	55*	30	10
CCOC(=O)C1=NN(c2ccccc2C)C2=NC(C)=C(C(=O)OC)C(c3cccs3)N12 (centres undefined)	-2	2	7	-1	0	-4
O=C(CSc1nnc(COc2ccc(Cl)cc2)o1)N1c2ccccc2CCc2ccccc21	9	6	33	66*	19	-3
CCC1(C)NC(=O)N(CC(=O)c2cc(C)n(C3CC3)c2C)C1=O (centres undefined)	1	-1	-5	·	·	·
CC(=O)NCCC(=O)Nc1cc(S(=O)(=O)N2CCCCC2)ccc1N1CCN(C)CC1	0	-2	-2	76*	-6	-1
CCC1Oc2ccc(C)cc2N(CC(=O)N(Cc2cccnc2)Cc2ccc(C)o2)C1=O (centres undefined)	-2	-2	-18	57*	-11	10
CCOc1ccc(C(CC(=O)O)n2cnnn2)cc1 (centres undefined)	0	-4	7	-2	-9	0
Cc1cc(NC(=O)CSc2nc3sc4c(c3c(=O)n2C)CCCC4)no1	0	-1	11	-13	-1	11
COc1cc2c(cc1OC)CN(CC(=O)NC(=O)NC1CCCCC1)CC2	0	-1	-18	-5	2	2
COc1ccc(Nc2cc(C)nc(NCc3ccccc3)n2)cc1	7	5	17	61*	34	60
CC1=C(CO)C(=O)OC([C@@H](C)C2CC[C@H]3C4C[C@H]5O[C@]56[C@@H](O)C=CC(=O)[C@]6(C)C4CC[C@]23C)C1 (some centres undefined)	·	·	·	43	99*	109*
CC(=O)Oc1ccc(C2=NN(c3ccccc3)C(c3ccccc3)C2)cc1 (centres undefined)	1	3	21	32	108*	1
Cn1cc(CN2C[C@]3(C)C[C@H]2CC(C)(C)C3)c(-c2ccc3c(c2)OCCO3)n1	-1	-2	3	33	-4	-4
Cc1ccc(C)c(S(=O)(=O)c2c(C)cc(C)nc2Cl)c1	0	-1	-4	54	-11	-5
COc1ccc(C(=O)Nc2cc(OC)ccc2OC)cc1	2	0	17	·	·	3
